Screens: PubChem BioAssay, several laboratories
MrgX1 agonist: activates human MrgX1 receptor signaling; 310,000 compounds, 0.44% hits; B-score at 10 µM; MrgX1-HEK293 cells, Fluo-4 calcium fluorescence, agonist mode; hits give high values; Q96LB2; AID 588627;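 active = calcium response B-score plate-corrected fluorescence ratio at least 3 library SD, with starting fluorescence B-score inside 5 SD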
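Material – MrgX1-expressing HEK293 cells · Input – 15,000 cells seeded per well · Dosing – compound as first of three additions · Times – overnight seeding, then 1 h dark dye loading · Measured by – kinetic Fluo-4 NW fluorescence of intracellular calcium · Read-out – B-scored fluorescence response ratio · Benchmarks – positive and negative control wells on each plate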
MrgX1 antag: blocks BAM8-22 activation of human MrgX1 receptor. MRGX1-HEK293 calcium flux, Fluo-4, BAM8-22 antagonism; hits give low values. B-score at 10 µM. Q96LB2. 310,000 compounds, 1.3% hits. AID 588676;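 active = calcium-response B-score plate-corrected more than 3 library SD below zero, starting fluorescence within 5 deviations, no agonist response on first addition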;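 also: peak minus trough fluorescence over baseline after final BAM8-22 challenge near maximal dose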
MrgX1 PAM: human MrgX1 positive allosteric modulation, primary screen; Q96LB2; MrgX1-HEK293, Fluo-4 calcium flux, FDSS; hits give high values; B-score at 10 µM; 310,000 compounds, 0.63% hits; AID 588675;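 active = plate-corrected calcium response at least 3 library SD above typical, normal starting fluorescence, not activating the receptor alone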;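 also: compound read alongside a low EC10 to EC30 dose of BAM8-22 agonist; peak minus trough fluorescence over baseline measured at the second addition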
RGS4 pot: RGS4 potentiation or activation | HEK293 M3R/inducible RGS4, carbachol calcium flux Fluo4; hits give low values | B-score at 10 µM | 310,000 compounds, 0.92% hits;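 active = B-score of the integrated calcium signal more than 4 SD below the library mean, with starting fluorescence not abnormally high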;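 also: negative B-score means reduced calcium response which marks RGS4 activation or potentiation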
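test system = HEK293 cells with stable M3R and inducible RGS4 | schedule = recording 10 s baseline at 1 Hz, 100 s post-agonist | technique = Fluo4-AM (2 µM) calcium-flux fluorescence, kinetic read | measure = Agonist-evoked peak-minus-minimum fluorescence over baseline, integrated ratio, B score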
RGS4 block: inhibitors of human RGS4. B-score at 10 µM. 310,000 compounds, 0.45% hits. HEK293 M3R/RGS4 inducible, Fluo-4 calcium flux; hits give high values; triggered by carbachol at its EC20;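 active = B-score, a plate-corrected calcium signal, over three deviations above library mean, with baseline fluorescence within five deviations of library mean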;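 also: RGS4 expression induced by doxycycline in cells with stable M3 receptor; B-score is computed from the integrated fluorescence ratio over baseline after carbachol; higher B-score means a larger calcium signal and so more RGS4 inhibition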
Target sequence (P49798 whole entry, looked up): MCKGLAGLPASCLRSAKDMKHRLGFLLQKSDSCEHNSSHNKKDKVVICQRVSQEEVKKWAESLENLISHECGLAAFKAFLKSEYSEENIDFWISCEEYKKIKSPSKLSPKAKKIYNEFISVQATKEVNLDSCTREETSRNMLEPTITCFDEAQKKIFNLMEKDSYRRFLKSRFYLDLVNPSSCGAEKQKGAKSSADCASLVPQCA
PHOSPHO1 block: PHOSPHO1 (human) inhibition; recombinant PHOSPHO1, absorbance phosphatase assay; inhibition, % at 13.3 µM; 290,000 compounds, 1.1% hits; AID 1565; in the data active = inhibition above about 60%
Target sequence (Q8TCT1 whole entry, looked up): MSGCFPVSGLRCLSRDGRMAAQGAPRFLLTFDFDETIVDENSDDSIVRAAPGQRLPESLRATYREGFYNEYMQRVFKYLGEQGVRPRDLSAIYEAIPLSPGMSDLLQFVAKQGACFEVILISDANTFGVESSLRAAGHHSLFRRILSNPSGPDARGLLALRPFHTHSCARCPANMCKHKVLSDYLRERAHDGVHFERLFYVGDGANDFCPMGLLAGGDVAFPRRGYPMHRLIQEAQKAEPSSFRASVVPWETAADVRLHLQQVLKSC
RGS4 inh valid: RGS4 inhibitor validation; shares compounds with RGS4 block; HEK293 M3R/RGS4, carbachol calcium Fluo-4 fluorescence; carbachol added at its EC20; 0 = buffer wells, 100 = carbachol control; calcium response, % at 10 µM; 1,700 compounds, 65% hits;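 active = duplicate-averaged calcium response above the buffer-only control mean plus 5 SD of those controls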;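 also: integrated fluorescence ratio F max minus min over baseline F0; higher response in RGS4-induced cells means RGS4 inhibition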
RGS4 uninduced: counter-screen for RGS4 inhibitors: effect in non-induced cells | AID 493000 | activity (percent), % at 10 µM | HEK293 M3R non-induced, carbachol calcium Fluo-4; submaximal (EC20) carbachol stimulus; buffer wells 0%, carbachol control wells 100% | shares compounds with RGS4 block | 1,900 compounds, 20% hits; call rule not given here;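 also: RGS4 induction absent so cells express M3R without RGS4; higher means more calcium signal and flags a non-specific hit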
RGS4 inh ctr2: signal in non-induced cells without carbachol, RGS4 inhibitor counter-screen; shares compounds with RGS4 block; calcium response (agonist-mode artifact), % at 10 µM; 1,900 compounds, 22% hits; HEK293 M3R/RGS4 non-induced, Fluo-4 calcium, no carbachol; normalised: buffer wells 0%, carbachol wells 100%;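 active = duplicate-averaged calcium rise in uninduced cells above buffer wells' mean plus 5 SD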
Of the large screens only hits and unclear results are named; the others gave an inactive call (follow-up assays come after a bar, where shown). This is a sample that favours compounds with a hit; in the whole collection about 4.5% have one here.

CC(C)CN(C(=O)CN(C)C(=O)c1ccco1)c1c(N)n(CC(C)C)c(=O)[nH]c1=O	none (no result: PHOSPHO1 block)
CC(=O)Oc1ccc([C@@H]2COc3c(ccc4c3C=CC(C)(C)O4)C2)c(OC(C)=O)c1	RGS4 block 6.12 (no result: PHOSPHO1 block) | RGS4 inh valid 17.0% | RGS4 uninduced inactive | RGS4 inh ctr2 inactive
CCc1ccc(-c2cc(C(=O)N/N=C/c3c[nH]c4ccccc34)[nH]n2)cc1	RGS4 block 4.87 | RGS4 inh valid inactive | RGS4 uninduced inactive | RGS4 inh ctr2 inactive
CN(C)c1oc(-c2ccccc2Cl)nc1P(=O)(c1ccccc1)c1ccccc1	none
CN1C(=O)/C(=C\c2ccncc2)SC1=Nc1ccccc1	RGS4 block 6.32 | RGS4 inh valid 40.0% | RGS4 uninduced 55.5% | RGS4 inh ctr2 inactive
N#CC1=C2N=C(N)c3ccccc3N2C2=C(C(=O)CCC2)C1c1cccc(Cl)c1 (stereo not drawn)	none | RGS4 uninduced 38.0% | RGS4 inh ctr2 28.0%
Cc1ccc(-c2nc3cnccn3c2Nc2c(C)cccc2C)o1	RGS4 block 6.35 | RGS4 inh valid 8.0% | RGS4 uninduced inactive | RGS4 inh ctr2 25.5%
COCC(C)NC(=O)c1nn(Cc2ccccc2)c(=O)c2ccccc12 (stereo not drawn)	none
FC(F)(F)c1cccc(-c2nn[nH]n2)c1	RGS4 block 4.8 | RGS4 inh valid inactive | RGS4 uninduced inactive | RGS4 inh ctr2 inactive
COc1ccc(Nc2nc3c([nH]2)c(=O)[nH]c(=O)n3C)cc1	none
O=C(Nc1ccnn1C1CCN(Cc2cccc(F)c2F)CC1)C1CCCC1	none
O=c1cc(CN2CC(O)Cc3ccc4ccccc4c32)nc2sccn12 (stereo not drawn)	RGS4 block 5.97 | RGS4 inh valid 20.5% | RGS4 uninduced inactive | RGS4 inh ctr2 inactive
O=C1NC(=S)N/C1=C/c1ccc2c(c1)OCO2	none
O=C(CNC1CCCCCC1)Nc1ccc(N2CCCC2)cc1	none
Cc1ccc(C(C(=O)NC2CCCC2)N(Cc2ccccc2)C(=O)c2csnn2)o1 (stereo not drawn)	none
CC(C)CNC(=O)CCc1nc(-c2ccccc2)no1	none
COc1ccc2c(c1)C(=NNc1ccc(C(=O)O)cc1)c1cc(OC)ccc1-2	RGS4 block 6.7 | RGS4 inh valid 22% | RGS4 uninduced inactive | RGS4 inh ctr2 inactive
CC(C)(C)C1CCc2nc(NC(=O)Cc3cn4ccsc4n3)sc2C1 (stereo not drawn)	RGS4 block 7.12 | RGS4 inh valid 16.0% | RGS4 uninduced inactive | RGS4 inh ctr2 inactive
O=C1c2cc(O)cc(O)c2C(=O)c2c1cc(O)c([C@@H](CO)CCO)c2O	RGS4 block 6.3 (no result: PHOSPHO1 block) | RGS4 inh valid 17.5% | RGS4 uninduced inactive | RGS4 inh ctr2 67.0%
O=C(C1=C(O)C(=O)N(Cc2ccco2)C1c1cccc(O)c1)c1ccco1 (stereo not drawn)	RGS4 block 4.7 | RGS4 inh valid 5.5% | RGS4 uninduced inactive | RGS4 inh ctr2 inactive
COC(=O)c1cc(NC2c3ccccc3C(=O)N2Cc2ccco2)cc(C(=O)OC)c1 (stereo not drawn)	none (no result: RGS4 pot, RGS4 block)
CC(C)(C)OC(=O)N1CCC(c2cc(-c3cccs3)n[nH]2)CC1	RGS4 block 4.96 | RGS4 inh valid 17.0% | RGS4 uninduced inactive | RGS4 inh ctr2 inactive
CCCCn1c(SCC(=O)Nc2cc(C)on2)nc2c1c(=O)n(C)c(=O)n2C	none
